Assay results taken from ChEMBL document CHEMBL1143831, “Small molecule inhibitors of aggregation indicate that amyloid beta oligomerization and fibrillization pathways are independent and distinct” (J Biol Chem, 2007).
Structures can show the parent of a compound that is named as a salt. Activity calls are given as the source filed them. No cut-off for these calls is given here.

How the values were obtained:
[1] = Inhibition of synthetic amyloid beta42 oligomer formation by Western blot
How it was run: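 Aβ42 (NaOH stock, 45 µM final) incubated in PBS pH 7.4, 0.02% sodium azide at room temperature without stirring for 5 days, with compound at 300 µM in DMSO; vehicle controls at 1% DMSO. Aliquots were mixed 1:1 with 2x SDS sample buffer, boiled 5 min, and run on 4-20% Tris-HCl gels. The gels were transferred to nitrocellulose and probed with A11 anti-oligomer antibody, with 6E10 also used.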

[2] = Inhibition of synthetic amyloid beta-42 oligomerization by ELISA
[3] = Inhibition of synthetic amyloid beta-42 fibrillation at 30 uM by ThT fluorescence analysis relative to control
How it was run: (§1)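 Aβ42 (45 µM final) from 2 mM NaOH stock, sonicated, diluted into 10 mM HEPES, 100 mM NaCl, 0.02% sodium azide, pH 7.4; stirred at room temperature 4 days with compound in DMSO (controls 1% DMSO). Aliquot mixed with 3 µM ThT; ex 442 nm, em 482 nm; corrected with parallel protein-free reactions; triplicate, % of control.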

[4] = Inhibition of synthetic amyloid beta-42 fibrillation at 300 uM by light scattering analysis relative to control
How it was run: (§2)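 Aβ42 (45 µM final) from 2 mM NaOH stock, diluted into 10 mM HEPES, 100 mM NaCl, 0.02% sodium azide, pH 7.4; stirred at room temperature 4 days with compound in DMSO (controls 1% DMSO). Turbidity at 400 nm, corrected by the 400 nm reading of supernatant after 14,000 rpm, 30 min centrifugation; triplicate, relative to control.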

[5] = Inhibition of synthetic amyloid beta42 fibrillation at 300 uM by ThT fluorescence analysis relative to control; how it was run: as §1
[6] = Inhibition of synthetic amyloid beta-42 fibrillation at 30 uM by light scattering analysis relative to control; how it was run: as §2

| Compound | Activity [1] | IC50 [2] | other results |
| --- | --- | --- | --- |
| COc1cccc(C=O)c1O | inactive | 6.15 µM | – |
| CCN(CC)c1ccc2c(-c3ccccc3C(C)=O)c3ccc(=[N+](CC)CC)cc-3oc2c1 | – | 310 µM | – |
| COc1ccc2nc3cc(Cl)ccc3c(NC(C)CCCN(CCCl)CCCl)c2c1 (stereo not given) | – | 2050 µM | – |
| O=C1C=Cc2ccccc2C1=O [1,2-NAPHTHOQUINONE] | inactive | 11.5 µM | – |
| O=C(c1ccccc1O)c1ccccc1O [2,2'-DIHYDROXYBENZPHENONE] | – | 244 µM | – |
| CNc1ccc2nc3ccc(N)cc3[s+]c2c1 [AZURE C] | inactive | 0.09 µM | – |
| CCN(CCO)c1ccc(/N=N/c2sc3cc(OC)ccc3[n+]2C)cc1 [BASIC BLUE 41] | inactive | 0.12 µM | – |
| COc1cc(-c2ccc(/N=N/c3ccc4c(S(=O)(=O)O)cc(S(=O)(=O)O)c(N)c4c3O)c(OC)c2)ccc1/N=N/c1ccc2c(S(=O)(=O)O)cc(S(=O)(=O)O)c(N)c2c1O [CHICAGO SKY BLUE SODIUM] | inactive | 2.58 µM | – |
| Nc1c(/N=N/c2ccc(-c3ccc(/N=N/c4cc(S(=O)(=O)O)c5ccccc5c4N)cc3)cc2)cc(S(=O)(=O)O)c2ccccc12 [CONGO RED] | inactive | 10 µM | – |
| COc1cc(/C=C/C(=O)CC(=O)/C=C/c2ccc(O)c(OC)c2)ccc1O [CURCUMIN] | – | 361 µM | – |
| COc1cccc2c1C(=O)c1c(O)c3c(c(O)c1C2=O)C[C@@](O)(C(C)=O)C[C@@H]3O[C@H]1C[C@H](N)[C@H](O)[C@H](C)O1 [DAUNORUBICIN HYDROCHLORIDE] | inactive | 7.48 µM | – |
| O=C(O)c1ccccc1-c1c2cc(Br)c(=O)c(Br)c-2oc2c(Br)c(O)c(Br)cc12 [EOSIN Y SODIUM] | – | 2790 µM | – |
| COc1ccc2c(c1)c(CC(=O)O)c(C)n2C(=O)c1ccc(Cl)cc1 [INDOMETHACIN] | – | 958 µM | – |
| O=C1C=CC(=O)c2c(O)cccc21 [JUGLONE] | Active | 67.6 µM | – |
| O=c1cc2oc3cc(O)c(-c4ccc(O)cc4O)cc3nc-2cc1-c1ccc(O)cc1O [LACMOID] | inactive | 25.5 µM | – |
| C=C1c2c(Cl)ccc(O)c2C(=O)C2=C(O)[C@]3(O)C(=O)C(C(N)=O)=C(O)[C@@H](N(C)C)[C@@H]3[C@@H](O)[C@H]12.O=C(O)c1cc(S(=O)(=O)O)ccc1O [MECLOCYCLINE SULFOSALICYLATE] | inactive | 0.25 µM | – |
| O=c1c(O)c(-c2cc(O)c(O)c(O)c2)oc2cc(O)cc(O)c12 [MYRICETIN] | Active | 107 µM | – |
| Cc1ccc2ccc3ccc(C)nc3c2n1 [NEOCUPROINE] | inactive | 17.4 µM | – |
| CC(Cc1ccc(O)c(O)c1)C(C)Cc1ccc(O)c(O)c1 (stereo not given) [NORDIHYDROGUAIARETIC ACID] | inactive | 14.5 µM | – |
| OCCN1CCN(CCCN2c3ccccc3Sc3ccc(Cl)cc32)CC1 [PERPHENAZINE] | – | 26.1 µM | – |
| O=S1(=O)OC(c2ccc(O)cc2)(c2ccc(O)cc2)c2ccccc21 [PHENOLSULFONPHTHALEIN] | – | 426 µM | – |
| CO[C@H]1/C=C/O[C@@]2(C)Oc3c(C)c(O)c4c(O)c(cc(O)c4c3C2=O)NC(=O)/C(C)=C\C=C\[C@H](C)[C@H](O)[C@@H](C)[C@@H](O)[C@@H](C)[C@H](OC(C)=O)[C@@H]1C [RIFAMYCIN] | inactive | 31.6 µM | – |
| CN(C)[C@@H]1C(O)=C(C(=O)NCN2CCCC2)C(=O)[C@@]2(O)C(O)=C3C(=O)c4c(O)cccc4[C@@](C)(O)[C@H]3C[C@@H]12 [ROLITETRACYCLINE] | inactive | 1.87 µM | – |
| C1CCSC1 [TETRAHYDROTHIOPHENE] | Active | 122 µM | – |
| CETRIMIDE [listing 1 of 2 here] | – | 15.9 µM | – |
| CETRIMIDE [listing 2 of 2 here] | inactive | – | inhibition [3]: 112%; Activity [4]: inactive; inhibition [5]: 0.7% |
| N,N,N-trimethylhexadecan-1-aminium bromide | inactive | – | Activity [6]: Active; inhibition [3]: 9.8%; Activity [4]: inactive; inhibition [5]: 0.5% |
